Test results as given in ChEMBL document CHEMBL3120102, “Structure-based design, synthesis and biological evaluation of novel anthra[1,2-d]imidazole-6,11-dione homologues as potential antitumor agents” (2013).

Tested on: MDA-MB-468
Test: Cytotoxicity against human MDA-MB-468 cells assessed as cell growth at 10 uM after 48 hrs by SRB assay
Assay type: functional
Settings: MDA-MB-468, 48 h, read-out: Activity
Outline: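 First stage of the NCI 60 human tumour cell line screen: a single dose is tested against every line. Cell growth is read as cellular protein by sulforhodamine B colorimetry after 48 h of drug exposure, with reference to a time-zero control and to untreated plates.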

`O=C1c2ccccc2C(=O)c2c1ccc1nc3n(c21)CCS3` was tested. Which growth at 10 µM did it give?
Its growth at 10 µM is 69.7%.
